The source of these data is ChEMBL document CHEMBL4033721, “Design, synthesis and evaluation of indole-2-carboxamides with pan anti-mycobacterial activity” (Bioorg Med Chem, 2017).

Each structure is given as a SMILES string. Values after ≈ are worked out from the molar mass of the structure shown.

Data set [1] concerns Mycobacteroides chelonae. The data set can be described thus: Antimycobacterial activity against Mycobacterium chelonae ATCC 35752 after 8 days by resazurin microtiter based colorimetric assay. The format is functional. To be noted: ATCC 35752, 192 h. Summed up: (§1)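 Resazurin microtiter plate MIC, read by visual scan for growth, in Mueller Hinton II broth. Strains include clinical isolates of M. abscessus complex, M. chelonae, M. avium, M. intracellulare, M. xenopi, P. aeruginosa PAO-1 and S. aureus ATCC 25923.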
For orientation: The colour change of resazurin is a common sign of viable cells or microbes.

For data set [2], the system named is Mycobacteroides abscessus. Nature of the data set: Bactericidal activity against Mycobacterium abscessus after 8 days by resazurin microtiter based colorimetric assay. Format: functional. In outline: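 MBC90 found by subculturing from the MIC wells onto 7H11 agar. Value is the lowest concentration cutting CFU by 90% versus the inoculum.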
A short description of data set [3]: Antimycobacterial activity against Mycobacterium bolletii ATCC 14472 after 8 days by resazurin microtiter based colorimetric assay. Format: functional. Conditions: Mycobacteroides abscessus, ATCC 14472, 192 h. In outline: as §1
The test system of data set [4] is Mycobacterium abscessus subsp. massiliense. Nature of the data set: Inhibition of MmpL3 in Mycobacterium massiliense isolate 1513 assessed as reduction in trehalose monomycolate by measuring decrease in mycolic acid transfer to cell envelope after 16 hrs using [1,2-14C]acetate labeled compounds by TLC analysis. Summed up:
(§2)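 Lipids were run on TLC in CHCl3:CH3OH:H2O 20:4:0.5. Cell wall-bound MAMEs were run in n-hexane:ethyl acetate 95:5, developed three times. Phosphorimaging read-out gave TMM/TDM ratios and MAME radioactivity relative to untreated control.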

Data set [5] in a line: Selectivity index, ratio of TD50 for human THP1 cells to MIC for Mycobacterium chelonae ATCC 35752. Conditions: THP-1 cells, read-out: Selectivity Index. The format is toxicity. Summed up:
(§3)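 Ratio of THP-1 cytotoxicity to resazurin-assay MIC. Cytotoxicity: THP-1 cells were differentiated with 80 nM PMA overnight, plated for 24 h, then given 10-point DMSO dilutions (top 50 μM, 0.5% final DMSO) for 3 days at 37°C, 5% CO₂. ATP luminescence was read, with a staurosporine control. IC₅₀ = concentration giving 50% viability, from a Levenberg–Marquardt curve fit.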

Data set [6] has as its system Mycobacterium abscessus subsp. massiliense. The data set can be described thus: Inhibition of MmpL3 in Mycobacterium massiliense isolate 1513 assessed as reduction in arabinogalactan after 16 hrs using [1,2-14C]acetate labeled compounds by TLC analysis. In outline: as §2
Data set [7] has as its system Mycolicibacterium smegmatis. The data set can be described thus: Antimycobacterial activity against Mycobacterium smegmatis isolate MC2 155 after 8 days by resazurin microtiter based colorimetric assay. Conditions: str. MC2 155, 192 h. The format is functional.
Data set [8] is described as follows: Antimycobacterial activity against Mycobacterium massiliense isolate CRM0019 after 8 days by resazurin microtiter based colorimetric assay. Conditions: Mycobacteroides abscessus, isolate CRM0019, 192 h. Format: functional, Mycobacterium abscessus subsp. massiliense. Summed up:
as §1

The test system of data set [9] is Mycobacterium xenopi. The data set can be described thus: Antimycobacterial activity against wild type Mycobacterium xenopi isolate 4042 after 8 days by resazurin microtiter based colorimetric assay. To be noted: isolate 4042, 192 h. Format: functional. In outline: as §1
The nature of data set [10]: Selectivity index, ratio of TD50 for human THP1 cells to MIC for Mycobacterium massiliense isolate CRM0019. The format is toxicity. Conditions: THP-1 cells, read-out: Selectivity Index. Summed up:
as §3

For data set [11], the system named is Mycobacterium abscessus subsp. massiliense. Nature of the data set: Inhibition of MmpL3 in Mycobacterium massiliense isolate 1513 assessed as reduction in trehalose dimycolate after 16 hrs using [1,2-14C]acetate labeled compounds by TLC analysis. In outline:
as §2

Data set [12] can be described thus: Selectivity index, ratio of TD50 for human THP1 cells to MIC for Mycobacterium bolletii ATCC 14472. Conditions: THP-1 cells, read-out: Selectivity Index. Format: toxicity. In outline:
as §3

In data set [13] the test system is Mycobacteroides abscessus. Nature of the data set: Antimycobacterial activity against Mycobacterium abscessus ATCC 19977 after 8 days by resazurin microtiter based colorimetric assay. The format is functional. Conditions: ATCC 19977, 192 h. In outline: as §1
Data set [14] has as its system Staphylococcus aureus. Nature of the data set: Antibacterial activity against Staphylococcus aureus ATCC 25923 after 8 days by resazurin microtiter based colorimetric assay. Conditions: ATCC 25923, 192 h. Format: functional. In outline:
as §1

Data set [15] in a line: Antimycobacterial activity against Mycobacterium massiliense isolate CIP108297 after 8 days by resazurin microtiter based colorimetric assay. The format is functional, Mycobacterium abscessus subsp. massiliense. Conditions: Mycobacteroides abscessus, isolate CIP108297, 192 h. In outline:
as §1

Data set [16] has as its system Pseudomonas aeruginosa. Nature of the data set: Antibacterial activity against Pseudomonas aeruginosa PAO1 after 8 days by resazurin microtiter based colorimetric assay. Format: functional. Conditions: PAO1, 192 h. In outline:
as §1

Data set [17] can be described thus: Selectivity index, ratio of TD50 for human THP1 cells to MIC for Mycobacterium abscessus isolate DCI 21. Format: toxicity. Conditions: THP-1 cells, read-out: Selectivity Index. Summed up:
as §3

Data set [18] deals with Mycobacterium avium-intracellulare. Nature of the data set: Antimycobacterial activity against Mycobacterium avium-intracellulare isolate 1956 after 8 days by resazurin microtiter based colorimetric assay. Conditions: isolate 1956, 192 h. The format is functional. In outline: as §1
Data set [19] deals with Mycobacterium avium. The data set can be described thus: Antimycobacterial activity against Mycobacterium avium isolate 104 after 8 days by resazurin microtiter based colorimetric assay. To be noted: isolate 104, 192 h. The format is functional. Summed up:
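M. avium 104 MICs were read by resazurin microtiter colorimetric assay in 96-well plates, with growth scored visually, in Mueller Hinton II medium.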

Data set [20] deals with Mycobacteroides abscessus. Nature of the data set: Antimycobacterial activity against Mycobacterium abscessus isolate DCI 21 after 8 days by resazurin microtiter based colorimetric assay. The format is functional. Conditions: isolate DCI 21, 192 h. Summed up:
as §1

In data set [21] the test system is Mycobacterium tuberculosis. The data set can be described thus: Antimycobacterial activity against Mycobacterium tuberculosis H37Rv MC2-6206 after 8 days by resazurin microtiter based colorimetric assay. The format is functional. To be noted: H37Rv MC2-6206, 192 h. In outline:
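MIC was measured by resazurin microtiter colorimetric assay with visual growth scoring. Medium was 7H9-ADC–0.05% tyloxapol with 0.2% casaminoacids, 48 µg/ml pantothenate and 50 µg/ml L-leucine.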

Data set [22] can be described thus: Selectivity index, ratio of TD50 for human THP1 cells to MIC for Mycobacterium tuberculosis H37Rv MC2-6206. The format is toxicity. Conditions: THP-1 cells, read-out: Selectivity Index. Summed up:
as §3

Data set [23] can be described thus: Cytotoxicity against human THP1 cells assessed as reduction in cell viability after 3 days by CellTiter-Glo based luminescence assay. Conditions: THP-1 cells, read-out: TD50. Summed up: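 THP-1 cells in complete RPMI, made macrophage-like with 80 nM PMA overnight at 37°C, 5% CO2, then seeded and cultured 24 h. Cells got 10-point DMSO serial dilutions (top 50 µM, final DMSO 0.5%) for 3 days, with staurosporine as control. Viability read by CellTiter-Glo luminescence. IC50 (50% viability) came from a Levenberg–Marquardt curve fit.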
In general terms: ATP-based viability assays read luminescence as a measure of living cells.

Turning to `C[C@@H]1[C@H]2C[C@@H](C[C@H]1NC(=O)c1cc3ccccc3[nH]1)C2(C)C`, the MIC is less than 0.06 µg/mL in data set [1]; 0.12 µg/mL (≈ 0.405 µM) in data set [3]; 0.78 µg/mL (≈ 2.63 µM) in [7]; 0.06 µg/mL (≈ 0.202 µM) in data set [8]; 0.5 to 1 µg/mL (≈ 1.69 to 3.37 µM) in data set [9]; 0.12 µg/mL (≈ 0.405 µM) in data set [13]. Moreover, the MIC in data set [14] was 40 µg/mL (≈ 135 µM); in data set [15], 0.06 µg/mL (≈ 0.202 µM); in data set [16], greater than 160 µg/mL; in [18], 8 µg/mL (≈ 27 µM); in data set [19], 8 µg/mL (≈ 27 µM); in data set [20], 0.5 µg/mL (≈ 1.69 µM). In addition, the lowest concentration to inhibit growth in data set [21] (MIC) was 0.05 µg/mL (≈ 0.169 µM). This molecule also showed an MBC90 in data set [2] of 0.06 µg/mL (≈ 0.202 µM). In addition, the inhibition result in data set [4], in data set [6] and in data set [11] was “Dose-dependent effect” each time. Besides, the selectivity ratio in data set [5] was greater than 188; in data set [10] it was 188; in [12], 92; in data set [17] it was 22.6; in data set [22], 226. Besides, in data set [23], the CC50 at 72 h stood at 11.3 µg/mL (≈ 38.1 µM).

For orientation: MIC means the lowest concentration found to suppress growth.
